Assay results: article PMC2614345 (Toxicology and applied pharmacology, 2008)
Where two headings read alike, the source gives them in different places.

Tests used:
[1] = Biliary excretion of DAPM metabolites; type: in vivo, Sprague Dawley rats; settings: for biliary excretion, male compared to female rats: AUC analysis, 25 and 50 mg/kg DAPM; for AUC for DAPM metabolite elimination in the bile, Females: female rats; for AUC for DAPM metabolite elimination in the bile, Females / AUC for DAPM metabolite elimination in the bile, Males: bile collected 6 h, mean ± SEM, n=4–6; for AUC for DAPM metabolite elimination in the bile, Males: male rats
Summary of the method: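 Sprague Dawley rats of both sexes (12–15 wk) under pentobarbital, with biliary, duodenal and peritoneal cannulas and duodenal taurocholate infusion; 1 h basal bile. Gavage of [14C]-test compound, 25 or 50 mg/kg in 35% ethanol, 2 mL/kg. Bile taken for 6 h in 15-min fractions, deproteinized, then C18 HPLC with UV 254 nm and radioisotope detection. Per-rat nmol-versus-time AUC; group mean ± SEM, n=4–6; two-way ANOVA.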

[2] = 25 mg/kg DAPM, ref Dugas et al., 2001, cited from earlier work
rats = settings: ref Dugas et al., 2001, cited from earlier work

| SMILES | biliary excretion, male compared to female rats [1] | AUC for DAPM metabolite elimination in the bile, Females ([1]; DAPM 25 mg/kg by gavage) | AUC for DAPM metabolite elimination in the bile, Females ([1]; DAPM 50 mg/kg by gavage) | AUC for DAPM metabolite elimination in the bile, Males ([1]; DAPM 25 mg/kg by gavage) | AUC for DAPM metabolite elimination in the bile, Males ([1]; DAPM 50 mg/kg by gavage) | maximum rate of biliary excretion of metabolite ([2]; female rats, maximum at 45 min) | maximum rate of biliary excretion of metabolite ([2]; male rats, maximum at 15 min) | threshold dose for observing injury (rats; female rats) | threshold dose for observing injury (rats; male rats) |
| --- | --- | --- | --- | --- | --- | --- | --- | --- | --- |
| Nc1ccc(Cc2ccc(N)cc2)cc1 [DAPM, 4,4’-Methylenedianiline] | biliary excretion in males was likewise greater than that in female rats | 29 ± 14 nmol·h | 67 ± 31 nmol·h | 155 ± 22 nmol·h | 176 ± 74 nmol·h | ~ 9 µg/min*kg | ~ 18 µg/min*kg | 25 mg/kg | 50 mg/kg |
| CC(=O)Nc1ccc(Cc2ccc(N)cc2)cc1 [Metabolite M5, N-acetyl-DAPM] | greater in male compared to female rats | 39 ± 13 nmol·h | 132 ± 70 nmol·h | 175 ± 11 nmol·h | 259 ± 86 nmol·h |  |  |  |  |
